Sampled rows, rich in hits. Any-hit rate of the full collection: about 12%.
ABCB1 block = blocks JC-1 efflux by human ABCB1 transporter; P08183; CCRF-Adr cells, flow cytometry; inhibition, % at 6.6 µM; 190,000 tested, 0.067% active; AID 1326; in the data active = inhibition above about 40%;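 note: higher value means more JC-1 retained so stronger ABCB1 efflux block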
Target sequence (P08183 whole entry, looked up): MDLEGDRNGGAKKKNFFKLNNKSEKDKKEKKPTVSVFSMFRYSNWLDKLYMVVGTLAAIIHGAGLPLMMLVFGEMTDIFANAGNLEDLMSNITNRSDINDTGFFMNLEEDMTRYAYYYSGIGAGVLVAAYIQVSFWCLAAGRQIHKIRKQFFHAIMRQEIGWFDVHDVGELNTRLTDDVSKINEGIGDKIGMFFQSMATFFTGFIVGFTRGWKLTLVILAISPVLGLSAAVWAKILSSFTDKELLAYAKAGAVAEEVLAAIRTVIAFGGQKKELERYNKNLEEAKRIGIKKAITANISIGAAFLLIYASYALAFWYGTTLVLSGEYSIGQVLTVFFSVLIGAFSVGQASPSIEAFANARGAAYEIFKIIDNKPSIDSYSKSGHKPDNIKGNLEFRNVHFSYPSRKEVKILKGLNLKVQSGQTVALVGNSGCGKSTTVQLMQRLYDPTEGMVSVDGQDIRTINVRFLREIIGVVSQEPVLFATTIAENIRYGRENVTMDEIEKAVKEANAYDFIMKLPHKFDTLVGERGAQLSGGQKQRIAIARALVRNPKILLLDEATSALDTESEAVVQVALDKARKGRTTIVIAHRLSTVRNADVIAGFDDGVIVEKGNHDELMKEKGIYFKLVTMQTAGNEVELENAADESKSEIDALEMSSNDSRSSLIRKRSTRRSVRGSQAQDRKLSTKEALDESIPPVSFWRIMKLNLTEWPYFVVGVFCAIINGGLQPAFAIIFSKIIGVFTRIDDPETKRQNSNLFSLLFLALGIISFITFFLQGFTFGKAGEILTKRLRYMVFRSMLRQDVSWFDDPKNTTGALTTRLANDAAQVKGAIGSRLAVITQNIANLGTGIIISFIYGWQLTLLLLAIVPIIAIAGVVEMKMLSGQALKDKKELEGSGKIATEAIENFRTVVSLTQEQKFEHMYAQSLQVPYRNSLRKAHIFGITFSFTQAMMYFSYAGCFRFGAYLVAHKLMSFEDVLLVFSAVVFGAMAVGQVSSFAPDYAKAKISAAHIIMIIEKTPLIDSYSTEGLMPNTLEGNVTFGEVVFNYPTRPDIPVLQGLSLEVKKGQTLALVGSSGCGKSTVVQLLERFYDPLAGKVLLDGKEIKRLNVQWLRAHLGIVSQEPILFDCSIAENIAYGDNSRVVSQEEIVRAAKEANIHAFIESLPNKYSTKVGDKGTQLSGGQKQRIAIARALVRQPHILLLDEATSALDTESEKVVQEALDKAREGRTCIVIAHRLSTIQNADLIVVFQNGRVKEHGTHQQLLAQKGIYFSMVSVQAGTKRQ
WT yeast gro inh = growth inhibition of WT yeast, mitochondrial fusion screen | mitochondrial fusion phenotypic screen, WT strain | inhibition, % at 10 µM | 190,000 tested, 2.1% active; in the data active = inhibition above about 58%; tested in S. cerevisiae
Lmaj promast = Leishmania major promastigote growth inhibition; AID 1063; inhibition, % at 10 µM; 200,000 tested, 9% active; Leishmania major promastigotes, resazurin fluorescence viability; in the data active = inhibition above about 50%;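 note: promastigotes grown with compound for 44 hours at 28 °C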
ABCG2 block = blocks JC-1 efflux by human ABCG2 transporter; Q9UNQ0; 190,000 tested, 0.1% active; IgMXP3 cells, flow cytometry; inhibition, % at 6.6 µM;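 active = inhibition above 80%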
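Test system: IgMXP3 (ABCG2) plus far-red-tagged CCRF-Adr (ABCB1) cells / Amount: 3 million cells/mL in well / Reagent: JC-1 transporter substrate / Timing: 10 min compound exposure, 25 °C / Signal: flow cytometry, 530 nm JC-1 signal / Read-out: percent efflux inhibition, scaled nicardipine 100% to DMSO 0% / Benchmarks: nicardipine as high control, DMSO as low control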
RAM inhibit = blocks the yeast RAM network. S. cerevisiae dse1pr::URA3 reporter, 5-FOA growth OD615, 2 d; analog-sensitive cbk1-as2 kinase mutant strain. inhibition, % at 50 µM. 190,000 tested, 1.8% active. AID 868;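 active = inhibition above a set limit, 3 SD over mean compound inhibition, cut at about 8.4% in these data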;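 note: inhibition rescues growth on 5-FOA so higher OD means more RAM inhibition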
Of the large screens only hits and unclear results are named; the others gave an inactive call.

Cc1cccc(CSc2nnc(-c3cccs3)n2Cc2ccco2)c1	Lmaj promast 90.2
COc1ccc(C(NC(=O)c2ccc(F)cc2)c2ccccc2)cc1 (centres undefined)	none
CCc1ccc(NC(=O)CN2C(=O)C(=O)N(Cc3ccccc3)C2=O)cc1	none
O=C(Nc1nnc(SCc2ccc(F)cc2)s1)c1cccnc1Cl	none
COc1ccc(Cn2c(C)nc3oc4cc(OC)ccc4c(=O)c3c2=O)cc1	none
C(=N\Nc1nc(Nc2ccccc2)nc(N2CCCCC2)n1)/c1ccco1	WT yeast gro inh 69
Cc1cc(NS(=O)(=O)c2ccc(NC(=S)NC(=O)c3ccc(Br)cc3)cc2)no1	none
S=C(NCCNCc1ccccc1)NC1CCCCC1	WT yeast gro inh 62
CN1CCN(C(=S)c2cn(Cc3ccc(F)cc3)c3ccccc23)CC1	Lmaj promast 51
CCc1cccc(CC)c1NC(=S)NCCc1c(C)[nH]c2ccc(C)cc12	WT yeast gro inh 78.2, Lmaj promast 53.4
CCC(CC)NC(=O)COC(=O)CCC(=O)c1ccc(Cl)cc1	none
CC(=O)N1C(=O)CC(C)N(C(C)=O)c2ccc([N+](=O)[O-])cc21 (centres undefined)	none
CN1CCN(C(=O)c2ccccc2Nc2ccc(SC(F)F)cc2)CC1	none
CC(C)c1ccc(/C=N/NC(=O)c2nnn(-c3nonc3N)c2CSC2=NCCS2)cc1	Lmaj promast 97
CCn1c2c(c3cc(Cl)ccc31)CCCC2=O	none
CCOc1ccc(CN2CCN(CCCn3cccn3)CC2CCO)cc1 (centres undefined)	Lmaj promast 92.4
Cc1ccccc1C(=O)NNC(=O)CSc1nnc(C)n1-c1ccccc1	none
O=C1CSC(c2ccc(Cl)cc2)N1Nc1nc(N2CCOCC2)nc(N2CCOCC2)n1 (centres undefined)	none
Cc1cccc(NC(=O)N2CCC(NC(=O)c3ccco3)CC2)c1	none
COCCNc1nc(-c2ccccc2)nc2ccccc12	Lmaj promast 83.8
O=c1c2cc(NC(=S)N3CCCCC3)ccc2nc2n1CCCCC2	none
Cc1ccc(SCCCCN2CCNCC2)cc1	Lmaj promast 99.8
CC/C(=N\NC(=O)c1ccc(-c2ccccc2)cc1)C12CC3CC(CC(C3)C1)C2	Lmaj promast 65
O=C(c1ccccc1)N1CCN(c2ccc([N+](=O)[O-])c(NCC3CCCO3)c2)CC1 (centres undefined)	none
COCC(=O)OCC(=O)Nc1cc(C)c(C)cc1[N+](=O)[O-]	Lmaj promast 54.7
Cc1ccc(NC(=O)c2cc(NC(=O)C3CC=CCC3C(=O)O)ccc2N2CCOCC2)cc1Cl (centres undefined)	none
COc1ccc(C2CC(c3ccccc3)=NN2C(=O)COC(=O)c2ccc(Cl)nc2)cc1 (centres undefined)	none
COc1ccc(CN(C(=O)c2ccco2)c2ccc(C)c(C)c2)cc1	none
O=S(=O)(Cc1ccccc1)NCC1CCCN(Cc2ccc3nonc3c2)C1 (centres undefined)	Lmaj promast 93
CC(=O)N(C)c1ccc(NC(=S)NCC(C)C)cc1	none
O=C1C(=O)N(O)C2CCCCC2N1O (centres undefined)	none
CSc1ccc(-c2nc3cnccn3c2Nc2ccc3c(c2)OCO3)cc1	Lmaj promast 100.3
COc1ccc2cc(CN(Cc3ccco3)Cc3nnnn3C3CCCCC3)c(=O)[nH]c2c1	Lmaj promast 95.8
Nc1nc(-c2ccccc2)c(N=Nc2cccc3ccccc23)s1	WT yeast gro inh 88.7
COc1ccc(C2C(C#N)=C(N)OC3=C2C(=O)CCC3)cc1Cn1cc([N+](=O)[O-])cn1 (centres undefined)	none
OC(CN1CCN(c2ccccn2)CC1)Cn1c2ccccc2c2ccccc21 (centres undefined)	Lmaj promast 100
Cc1ccc(C(=O)NCC(=O)OCC(=O)Nc2cc(C)c(C)cc2[N+](=O)[O-])cc1	none
CCOCCCNc1nc(C)nc2c1nnn2Cc1c(F)cccc1Cl	none
Cc1ccccc1NC1=C(Cl)C(=O)OC1OC(=O)c1ccccc1C (centres undefined)	WT yeast gro inh 68
COc1cccc(/C=C/C(=O)OCC(=O)Nc2ccc(Cl)c(S(=O)(=O)N(C)C)c2)c1	RAM inhibit 8.5
c1ccc2oc(SCc3cn4ccccc4n3)nc2c1	none
COc1ccc(-c2ocnc2C(=O)N2CCN(C(c3ccccc3)c3ccccc3)CC2)cc1	none
CC(C)(CO)Nc1nc(N2CCCC2)nc(N2CCCC2)n1	Lmaj promast 100
CCCN1Cc2cccc(C(=O)NC(CC(=O)OCC)c3ccc(C)cc3)c2C1=O (centres undefined)	WT yeast gro inh 66
O=[N+]([O-])C1=CC=C2C(=NC3(CCCCC3)N2O)C1=NCCc1ccccc1	Lmaj promast 75
Cc1ccc(C(=O)COc2ccccc2N2C(=O)c3ccccc3C2=O)cc1	RAM inhibit 8.8
Cc1ccc(Nc2nc(N)nc(CN3CCC(C)CC3)n2)c(C)c1	Lmaj promast 62
Cc1ccc(Nc2c3c(nc4ncnn24)CC(C)CC3)cc1 (centres undefined)	none
COC(=O)c1ccc(-c2ccco2)n1Cc1nc(-c2ccc(OC)c(OC)c2)oc1C	Lmaj promast 66, RAM inhibit 8.4
CC(/C=C/c1ccccc1)NC(N)=O (centres undefined)	none
O=C(CN(C(=O)CSc1nc2ccccc2o1)c1ccccc1F)NC1CCCCC1	Lmaj promast 65 (no result: ABCB1 block)
Cc1cccnc1NC(=O)Cn1nc(-c2ccccc2)oc1=S	none
O=C(CSc1ccc2ccccc2n1)N1CCC(c2noc3ccc(F)cc23)CC1	none
COc1ccc(CCn2c(Br)nc3c2c(=O)[nH]c(=O)n3C)cc1	Lmaj promast 91.5
O=C(NC(=S)Nc1ccccc1N1CCCC1)c1ccccc1[N+](=O)[O-]	none
CCS(=O)(=O)N1CCN(Cc2ccccc2OC)CC1	Lmaj promast 60
Cc1cccn2c(=O)c(/C=C(\C#N)C(=O)NCc3ccco3)c(N3CCC(C(N)=O)CC3)nc12	none
COc1ccc(C2CC(c3ccccc3OC(C)=O)=NN2C(=O)/C=C/c2ccccc2)cc1 (centres undefined)	Lmaj promast 97
COc1cc([N+](=O)[O-])ccc1NC(=O)C[n+]1cccc(C(C)=O)c1	none
CCCN(C(=O)CSc1cc(-c2ccccc2)c2ccc(OC)cc2n1)C1CCS(=O)(=O)C1 (centres undefined)	none
O=C(CCN1CCC(c2ccccc2)C1)c1cccs1 (centres undefined)	Lmaj promast 72
COc1ccc(S(=O)(=O)Nc2ccc3c(c2)OCO3)cc1OC	none
Nc1nc(SCC(=O)Nc2ccccc2C(F)(F)F)[nH]c(=O)c1-c1ccccc1	none
O=C(O)CN1C(=O)C2C3CC(C2C1=O)C1C(c2ccc(F)cc2)c2sc(=O)[nH]c2SC31 (centres undefined)	none
CC(=O)c1ccc(N=C2SCCCN2C(=O)C2CCCC2)cc1	Lmaj promast 64
CCN(CC)c1cc(C)c2cc(NC(=O)c3ccc(Br)o3)ccc2n1	Lmaj promast 80

From PubChem BioAssay
